Assay results: ChEMBL document CHEMBL4145582, “Cytotoxic and Antibacterial Eremophilane Sesquiterpenes from the Marine-Derived Fungus Cochliobolus lunatus SCSIO41401” (J Nat Prod, 2018)
Active and inactive are the calls of the source. The calls are words filed in the database; no cut-off is given here.

Assays:
[1] = tested on: ACHN; assay: Induction of apoptosis in human ACHN cells assessed as viable cells at 1 uM after 24 hrs by Annexin V-FITC/propidium iodide staining based flow cytometric method (reference value: 100%); format: functional; settings: read-out: Activity
Summary of the method: (§1)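 ACHN cells are treated at 1, 2 and 4 μM for 24, 48 and 72 h. Cells are then double-stained with annexin V-FITC and propidium iodide and analysed by flow cytometry. Early apoptotic, late apoptotic, necrotic and viable fractions are quantified.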

[2] = tested on: ACHN; assay: Induction of apoptosis in human ACHN cells assessed as late apoptotic cells at 2 uM after 24 hrs by Annexin V-FITC/propidium iodide staining based flow cytometric method (reference value: 0%); format: functional; summary of the method: as §1
[3] = tested on: ACHN; assay: Induction of apoptosis in human ACHN cells assessed as necrotic cells at 4 uM after 24 hrs by Annexin V-FITC/propidium iodide staining based flow cytometric method (reference value: 0%); format: functional; summary of the method: as §1
[4] = tested on: ACHN; assay: Induction of apoptosis in human ACHN cells assessed as early apoptotic cells at 1 uM after 24 hrs by Annexin V-FITC/propidium iodide staining based flow cytometric method (reference value: 0%); format: functional; summary of the method: as §1
[5] = tested on: ACHN; assay: Induction of apoptosis in human ACHN cells assessed as late apoptotic cells at 2 uM after 48 hrs by Annexin V-FITC/propidium iodide staining based flow cytometric method (reference value: 0%); format: functional; summary of the method: as §1
[6] = tested on: ACHN; assay: Induction of apoptosis in human ACHN cells assessed as early apoptotic cells at 2 uM after 72 hrs by Annexin V-FITC/propidium iodide staining based flow cytometric method (reference value: 0%); format: functional; summary of the method: as §1
[7] = tested on: Pasteurella multocida; assay: Antimicrobial activity against Pasteurella multocida subsp. multocida ATCC 43137 after 24 hrs by serial dilution method; format: functional; settings: ATCC 43137, 24 h
Summary of the method: (§2)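 Serial broth dilution in 96-well microtiter plates. Compounds and controls are dissolved in DMSO as stock. Bacteria are grown overnight at 37 °C, then diluted to 10^6 cfu/mL. E. coli and S. aureus are grown in Luria–Bertani broth. P. multocida and E. rhusiopathiae are grown in trypticase soy broth with 10% calf serum. Plates are incubated at 37 °C for 24 h and read at 630 nm.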

[8] = tested on: ACHN; assay: Induction of apoptosis in human ACHN cells assessed as early apoptotic cells at 4 uM after 24 hrs by Annexin V-FITC/propidium iodide staining based flow cytometric method (reference value: 0%); format: functional; summary of the method: as §1
[9] = tested on: Erysipelothrix rhusiopathiae; assay: Antimicrobial activity against Erysipelothrix rhusiopathiae ATCC 19414 after 24 hrs by serial dilution method; format: functional; settings: ATCC 19414, 24 h; summary of the method: as §2
[10] = tested on: ACHN; assay: Induction of apoptosis in human ACHN cells assessed as necrotic cells at 1 uM after 48 hrs by Annexin V-FITC/propidium iodide staining based flow cytometric method (reference value: 0%); format: functional; summary of the method: as §1
[11] = tested on: ACHN; assay: Induction of apoptosis in human ACHN cells assessed as early apoptotic cells at 1 uM after 72 hrs by Annexin V-FITC/propidium iodide staining based flow cytometric method (reference value: 0%); format: functional; summary of the method: as §1
[12] = tested on: ACHN; assay: Induction of apoptosis in human ACHN cells assessed as late apoptotic cells at 4 uM after 48 hrs by Annexin V-FITC/propidium iodide staining based flow cytometric method (reference value: 0%); format: functional; summary of the method: as §1
[13] = tested on: ACHN; assay: Induction of apoptosis in human ACHN cells assessed as necrotic cells at 1 uM after 24 hrs by Annexin V-FITC/propidium iodide staining based flow cytometric method (reference value: 0%); format: functional; summary of the method: as §1
[14] = tested on: ACHN; assay: Cell cycle arrest in human ACHN cells at 1 to 4 uM after 24 to 72 hrs by propidium iodide staining based flow cytometric method; format: functional
[15] = tested on: ACHN; assay: Induction of apoptosis in human ACHN cells assessed as late apoptotic cells at 2 uM after 72 hrs by Annexin V-FITC/propidium iodide staining based flow cytometric method (reference value: 0%); format: functional; summary of the method: as §1
[16] = tested on: ACHN; assay: Induction of apoptosis in human ACHN cells assessed as early apoptotic cells at 4 uM after 48 hrs by Annexin V-FITC/propidium iodide staining based flow cytometric method (reference value: 0%); format: functional; summary of the method: as §1
[17] = tested on: ACHN; assay: Induction of apoptosis in human ACHN cells assessed as viable cells at 1 uM after 48 hrs by Annexin V-FITC/propidium iodide staining based flow cytometric method (reference value: 100%); format: functional; settings: read-out: Activity; summary of the method: as §1
[18] = tested on: ACHN; assay: Induction of apoptosis in human ACHN cells assessed as late apoptotic cells at 1 uM after 72 hrs by Annexin V-FITC/propidium iodide staining based flow cytometric method (reference value: 0%); format: functional; summary of the method: as §1
[19] = tested on: ACHN; assay: Induction of apoptosis in human ACHN cells assessed as late apoptotic cells at 1 uM after 48 hrs by Annexin V-FITC/propidium iodide staining based flow cytometric method (reference value: 0%); format: functional; summary of the method: as §1
[20] = tested on: ACHN; assay: Induction of apoptosis in human ACHN cells assessed as necrotic cells at 2 uM after 48 hrs by Annexin V-FITC/propidium iodide staining based flow cytometric method (reference value: 0%); format: functional; summary of the method: as §1
[21] = tested on: ACHN; assay: Induction of apoptosis in human ACHN cells assessed as early apoptotic cells at 2 uM after 24 hrs by Annexin V-FITC/propidium iodide staining based flow cytometric method (reference value: 0%); format: functional; summary of the method: as §1
[22] = tested on: ACHN; assay: Induction of apoptosis in human ACHN cells assessed as viable cells at 2 uM after 48 hrs by Annexin V-FITC/propidium iodide staining based flow cytometric method (reference value: 100%); format: functional; settings: read-out: Activity; summary of the method: as §1
[23] = tested on: ACHN; assay: Induction of apoptosis in human ACHN cells assessed as early apoptotic cells at 4 uM after 72 hrs by Annexin V-FITC/propidium iodide staining based flow cytometric method (reference value: 0%); format: functional; summary of the method: as §1
[24] = tested on: Staphylococcus aureus; assay: Antimicrobial activity against Staphylococcus aureus subsp. aureus Rosenbach ATCC 25923 after 24 hrs by serial dilution method; format: functional; settings: Rosenbach ATCC 25923, 24 h; summary of the method: as §2
[25] = tested on: ACHN; assay: Induction of apoptosis in human ACHN cells assessed as viable cells at 4 uM after 48 hrs by Annexin V-FITC/propidium iodide staining based flow cytometric method (reference value: 100%); format: functional; settings: read-out: Activity; summary of the method: as §1
[26] = tested on: Escherichia coli; assay: Antimicrobial activity against Escherichia coli ATCC 25922 after 24 hrs by serial dilution method; format: functional; settings: ATCC 25922, 24 h; summary of the method: as §2
[27] = tested on: ACHN; assay: Induction of apoptosis in human ACHN cells assessed as necrotic cells at 4 uM after 72 hrs by Annexin V-FITC/propidium iodide staining based flow cytometric method (reference value: 0%); format: functional; summary of the method: as §1
[28] = tested on: ACHN; assay: Induction of apoptosis in human ACHN cells assessed as late apoptotic cells at 1 uM after 24 hrs by Annexin V-FITC/propidium iodide staining based flow cytometric method (reference value: 0%); format: functional; summary of the method: as §1
[29] = tested on: ACHN; assay: Induction of apoptosis in human ACHN cells assessed as viable cells at 2 uM after 72 hrs by Annexin V-FITC/propidium iodide staining based flow cytometric method (reference value: 100%); format: functional; settings: read-out: Activity; summary of the method: as §1
[30] = tested on: ACHN; assay: Induction of apoptosis in human ACHN cells assessed as viable cells at 1 uM after 72 hrs by Annexin V-FITC/propidium iodide staining based flow cytometric method (reference value: 100%); format: functional; settings: read-out: Activity; summary of the method: as §1
[31] = tested on: ACHN; assay: Induction of apoptosis in human ACHN cells assessed as necrotic cells at 1 uM after 72 hrs by Annexin V-FITC/propidium iodide staining based flow cytometric method (reference value: 0%); format: functional; summary of the method: as §1
[32] = tested on: ACHN; assay: Induction of apoptosis in human ACHN cells assessed as viable cells at 4 uM after 24 hrs by Annexin V-FITC/propidium iodide staining based flow cytometric method (reference value: 100%); format: functional; settings: read-out: Activity; summary of the method: as §1
[33] = tested on: SGC-7901; assay: Cytotoxicity against human SGC7901 cells after 6 days by MTT assay; format: functional, cell-based; settings: SGC-7901, 144 h
Summary of the method: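 HepG-2 and SGC7901 cells; growth inhibition read by MTT method, with 5-fluorouracil as positive control.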

For `C=C(/C=N/O)[C@]1(OC)C[C@@]2(C)C(=CC1=O)C=C[C@H](OC(=O)/C=C/C(C)=C/[C@@H](C)CC)[C@@H]2C`, the viability at 1 µM [1] was 93.2%, the Activity [2] was 0.7% and the Activity [3] was 21.8%. The Activity [4] was 0.6%, the Activity [5] was 1.3% and the Activity [6] was 6.8%. The MIC [7] was over 100 µg/mL, the Activity [8] was 1.1% and the MIC [9] was over 100 µg/mL. It also gave an Activity [10] of 6%, an Activity [11] of 1.8% and an Activity [12] of 11.3%. For the same compound, the Activity [13] was 5.5%, the Activity [14] was “inactive” and the Activity [15] was 3.8%. For the same compound, the Activity [16] was 19.2%, the viability at 1 µM [17] was 91.4% and the Activity [18] was 1.1%. For the same compound, the Activity [19] was 1.2%, the Activity [20] was 9.3% and the Activity [21] was 0.8%. It also gave a viability at 2 µM [22] of 87.1%, an Activity [23] of 83.8% and an MIC [24] of over 100 µg/mL. For the same compound, the viability at 4 µM [25] was 50%, the MIC [26] was over 100 µg/mL and the Activity [27] was 0.8%. For the same compound, the Activity [28] was 0.7%, the viability at 2 µM [29] was 80.5% and the viability at 1 µM [30] was 90.8%. For the same compound, the Activity [31] was 6.2%, the viability at 4 µM [32] was 76% and the IC50 [33] was 17 µM.
